Measurements reported in ChEMBL document CHEMBL3045158, “Synthesis and antiviral activities of chiral thiourea derivatives containing an alpha-aminophosphonate moiety” (J Agric Food Chem, 2009).
Values after ≈ are worked out from the molar mass of the structure shown.

Key:
Tobacco mosaic virus [1] = assay: Antiviral activity against Tobacco mosaic virus (TMV) in compound treated Nicotiana tabacum L.leaves assessed as curative effect from local lesions at 500 ug/ml measured after 3 to 4 days; format: functional
Tobacco mosaic virus [2] = assay: Antiviral activity against Tobacco mosaic virus (TMV) in compound treated Nicotiana tabacum L.leaves assessed as protective effect from local lesions at 500 ug/ml measured after 3 to 4 days; format: functional
Method in brief: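 Half-leaf test on same-age N. tabacum L. leaves: compound solution smeared on the left half, solvent on the right as control. Leaves were inoculated 12 h later by brush with TMV at 6 × 10-3 mg/mL on silicon carbide-dusted leaves, then rinsed with water. Local lesions were counted 3–4 days later, three repetitions. Inhibition % = (control lesions − treated lesions)/control lesions × 100.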

Tobacco mosaic virus [3] = assay: Antiviral activity against Tobacco mosaic virus (TMV) in compound treated Nicotiana tabacum L.leaves assessed as curative effect; format: functional, organism-based
Tobacco mosaic virus [4] = assay: Antiviral activity against Tobacco mosaic virus (TMV) in compound treated Nicotiana tabacum L.leaves assessed as curative effect at 250 ug/ml; format: functional
Tobacco mosaic virus [5] = assay: Antiviral activity against Tobacco mosaic virus (TMV) in compound treated Nicotiana tabacum L.leaves assessed as curative effect at 125 ug/ml; format: functional
Tobacco mosaic virus [6] = assay: Antiviral activity against Tobacco mosaic virus (TMV) in compound treated Nicotiana tabacum L.leaves assessed as curative effect at 500 ug/ml; format: functional

Q: Which results are given for CC(C)OP(=O)(OC(C)C)C(NC(=S)N[C@H](C)C1CCCCC1)c1ccccc1 (stereo not given in full)?
A: Activity (Tobacco mosaic virus [1]): 34.6%; Activity (Tobacco mosaic virus [2]): 33.7%

Q: Which results are given for CCCCOP(=O)(OCCCC)C(NC(=S)N[C@@H](C)C1CCCCC1)c1ccccc1 (stereo not given in full)?
A: EC50 (Tobacco mosaic virus [3]): 379 µg/mL (≈ 809 µM); Activity (Tobacco mosaic virus [4]): 37.2%; Activity (Tobacco mosaic virus [5]): 32.9%; Activity (Tobacco mosaic virus [6]): 50.4%; Activity (Tobacco mosaic virus [1]): 50.4%; Activity (Tobacco mosaic virus [2]): 36.3%

Q: What does the source list for CCCCOP(=O)(OCCCC)C(NC(=S)N[C@H](C)C1CCCCC1)c1ccccc1 (stereo not given in full)?
A: Activity (Tobacco mosaic virus [1]): 34.6%; Activity (Tobacco mosaic virus [2]): 33.7%

Q: What does the source list for CCOP(=O)(OCC)C(NC(=S)N[C@@H](C)c1ccccc1)c1ccccc1 (stereo not given in full)?
A: Activity (Tobacco mosaic virus [1]): 41.8%; Activity (Tobacco mosaic virus [2]): 37.6%

Q: What does the source list for CCOP(=O)(OCC)C(NC(=S)N[C@H](C)c1ccccc1)c1ccccc1 (stereo not given in full)?
A: Activity (Tobacco mosaic virus [1]): 45.2%; Activity (Tobacco mosaic virus [2]): 42.6%

Q: Which Activity (Tobacco mosaic virus [1]) does the source give for CCOP(=O)(OCC)C(NC(=S)N[C@@H](C)C1CCCCC1)c1ccccc1 (stereo not given in full) here?
A: Its Activity is 36.3%.

Q: And the Activity (Tobacco mosaic virus [2])?
A: Its Activity is 36.4%.

Q: What does the source list for CCOP(=O)(OCC)C(NC(=S)N[C@H](C)C1CCCCC1)c1ccccc1 (stereo not given in full)?
A: Activity (Tobacco mosaic virus [1]): 40.1%; Activity (Tobacco mosaic virus [2]): 33.1%

Q: Which EC50 (Tobacco mosaic virus [3]) does the source give for CCCOP(=O)(OCCC)C(NC(=S)N[C@@H](C)c1ccccc1)c1ccccc1 (stereo not given in full) here?
A: The EC50 was 400 µg/mL (≈ 920 µM).

Q: What about the Activity (Tobacco mosaic virus [4]) of the same compound?
A: The Activity was 37.7%.

Q: What about the Activity (Tobacco mosaic virus [5]) of the same compound?
A: The Activity was 30.9%.

Q: And the Activity (Tobacco mosaic virus [6])?
A: The Activity was 50.5%.

Q: And the Activity (Tobacco mosaic virus [1])?
A: The Activity was 50.5%.

Q: And the Activity (Tobacco mosaic virus [2])?
A: Its Activity is 42.7%.

Q: For CCCOP(=O)(OCCC)C(NC(=S)N[C@H](C)c1ccccc1)c1ccccc1 (stereo not given in full), which Activity (Tobacco mosaic virus [1]) is on record?
A: The Activity was 41.9%.

Q: And the Activity (Tobacco mosaic virus [2])?
A: Its Activity is 45.9%.

Q: How did the EC50 (Tobacco mosaic virus [3]) turn out when CCCOP(=O)(OCCC)C(NC(=S)N[C@@H](C)C1CCCCC1)c1ccccc1 (stereo not given in full) was run?
A: The EC50 was 240 µg/mL (≈ 544 µM).

Q: And the Activity (Tobacco mosaic virus [4])?
A: Its Activity is 49%.

Q: What about the Activity (Tobacco mosaic virus [5]) of the same compound?
A: Its Activity is 39.1%.

Q: What about the Activity (Tobacco mosaic virus [6]) of the same compound?
A: Its Activity is 54.8%.

Q: What about the Activity (Tobacco mosaic virus [1]) of the same compound?
A: The Activity was 54.3%.

Q: And the Activity (Tobacco mosaic virus [2])?
A: Its Activity is 30.9%.

Q: Which Activity (Tobacco mosaic virus [1]) does the source give for CCCOP(=O)(OCCC)C(NC(=S)N[C@H](C)C1CCCCC1)c1ccccc1 (stereo not given in full) here?
A: Its Activity is 40.7%.

Q: And the Activity (Tobacco mosaic virus [2])?
A: Its Activity is 37.9%.

Q: How did the Activity (Tobacco mosaic virus [1]) turn out when CC(C)OP(=O)(OC(C)C)C(NC(=S)N[C@@H](C)c1ccccc1)c1ccccc1 (stereo not given in full) was run?
A: Its Activity is 36.8%.

Q: And the Activity (Tobacco mosaic virus [2])?
A: Its Activity is 36.9%.

Q: For CC(C)OP(=O)(OC(C)C)C(NC(=S)N[C@H](C)c1ccccc1)c1ccccc1 (stereo not given in full), which Activity (Tobacco mosaic virus [1]) is on record?
A: Its Activity is 34.5%.

Q: And the Activity (Tobacco mosaic virus [2])?
A: The Activity was 46.3%.

Q: Which results are given for CC(C)OP(=O)(OC(C)C)C(NC(=S)N[C@@H](C)C1CCCCC1)c1ccccc1 (stereo not given in full)?
A: EC50 (Tobacco mosaic virus [3]): 413 µg/mL (≈ 938 µM); Activity (Tobacco mosaic virus [4]): 36.7%; Activity (Tobacco mosaic virus [5]): 29%; Activity (Tobacco mosaic virus [6]): 50.4%; Activity (Tobacco mosaic virus [1]): 50.4%; Activity (Tobacco mosaic virus [2]): 36.3%

Q: Which EC50 (Tobacco mosaic virus [3]) does the source give for CNCC(=O)N[C@@H](CO)C(=O)N[C@H]1[C@H](O)[C@@H](O)[C@H](n2ccc(N)nc2=O)O[C@@H]1C(N)=O [NINGNANMYCIN] here?
A: The EC50 was 227 µg/mL (≈ 512 µM).

Q: What about the Activity (Tobacco mosaic virus [4]) of the same compound?
A: Its Activity is 50.7%.

Q: What about the Activity (Tobacco mosaic virus [5]) of the same compound?
A: The Activity was 41.9%.

Q: And the Activity (Tobacco mosaic virus [6])?
A: The Activity was 56.2%.

Q: What about the Activity (Tobacco mosaic virus [1]) of the same compound?
A: Its Activity is 56.2%.

Q: And the Activity (Tobacco mosaic virus [2])?
A: The Activity was 60.6%.
